Measured values: ChEMBL document CHEMBL1275519, “In vivo pharmacodynamics of ceftobiprole against multiple bacterial pathogens in murine thigh and lung infection models” (Antimicrob Agents Chemother, 2008)
≈ marks a conversion by molar mass, not a printed value.

Key:
[1] = test system: Staphylococcus aureus; assay: Antimicrobial activity against Staphylococcus aureus ATCC 29213 by broth dilution method; assay type: functional
In short: (§1)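 Ceftobiprole MIC by broth microdilution per Clinical and Laboratory Standards Institute (formerly NCCLS) methods, using ceftobiprole standard powder.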

[2] = test system: Staphylococcus aureus; assay: Antimicrobial activity against Staphylococcus aureus ATCC 33591 by broth dilution method; assay type: functional; in short: as §1
[3] = test system: Streptococcus pneumoniae; assay: Antimicrobial activity against Streptococcus pneumoniae ATCC 10813 by broth dilution method; assay type: functional
In short: (§2)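 Ceftobiprole MIC determined by CLSI (NCCLS) broth microdilution.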

[4] = T>MIC in methicillin-resistant Staphylococcus aureus WIS-1 infected CD1 neutropenic mouse at static dose of 16.1 mg/kg, sc administered every 6 hrs; assay type: functional; settings: route subcutaneous
[5] = T>MIC in Klebsiella pneumoniae infected CD1 neutropenic mouse at static dose of 6.61 mg/kg, sc administered every 6 hrs; assay type: functional; settings: route subcutaneous
In short: (§3)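 Neutropenic mice (cyclophosphamide i.p. 150 and 100 mg/kg, 4 and 1 days pre-infection) given 0.1 ml thigh inoculum (1:10 dilution of 10^8 CFU/ml), then treated from 2 h post-infection for 24 h with s.c. ceftobiprole medocaril (0.010–160 mg/kg) at varied intervals. Thigh CFU plated from homogenates. Static dose came from a sigmoid Hill model, and T>MIC was estimated from mouse PK and MIC.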

[6] = Cmax in CD1 neutropenic mouse with bacterial infection in thigh at 160 mg/kg, sc; assay type: ADME, organism-based; design: dose 160 mg/kg, route subcutaneous; settings: in vivo
In short: (§4)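 Neutropenic thigh-infected mice (cyclophosphamide i.p. 150 mg/kg day −4, 100 mg/kg day −1) given single s.c. ceftobiprole medocaril doses; two groups of three mice per dose bled retro-orbitally at 0.5–6 h, each animal 3–4 times. Total serum drug measured by agar diffusion bioassay with E. coli NIH-J (linear 0.25–256 μg/ml). Cmax, t1/2 and AUC from one-compartment model.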

[7] = T>MIC in methicillin-resistant Staphylococcus aureus 22115 infected CD1 neutropenic mouse at 2-log kill dose of 34.4 mg/kg, sc administered every 6 hrs; assay type: functional; settings: route subcutaneous
[8] = T>MIC in methicillin-resistant Staphylococcus aureus 22115 infected CD1 neutropenic mouse at static dose of 16.9 mg/kg, sc administered every 6 hrs; assay type: functional; settings: route subcutaneous
[9] = test system: Enterobacter cloacae; assay: Antimicrobial activity against Enterobacter cloacae 2249 by broth dilution method; assay type: functional; in short: as §2
[10] = T>MIC in Streptococcus pneumoniae MNO-418 infected CD1 neutropenic mouse at static dose of 0.238 mg/kg, sc administered every 6 hrs; assay type: functional; settings: route subcutaneous; in short: as §3
[11] = test system: Staphylococcus aureus; assay: Antimicrobial activity against methicillin-resistant Staphylococcus aureus 12248 by broth dilution method; assay type: functional; in short: as §1
[12] = T>MIC in Streptococcus pneumoniae CDC 1329 infected CD1 neutropenic mouse at static dose of 2.93 mg/kg, sc administered every 6 hrs; assay type: functional; settings: route subcutaneous; in short: as §3
[13] = T>MIC in Staphylococcus aureus ATCC 33591 infected CD1 neutropenic mouse at 2-log kill dose of 15.3 mg/kg, sc administered every 6 hrs; assay type: functional; settings: route subcutaneous
[14] = T>MIC in Escherichia coli ATCC 25922 infected CD1 neutropenic mouse at static dose of 8.25 mg/kg, sc administered every 6 hrs; assay type: functional; settings: route subcutaneous; in short: as §3
[15] = T>MIC in methicillin-resistant Staphylococcus aureus 11888 infected CD1 neutropenic mouse at static dose of 22.6 mg/kg, sc administered every 6 hrs; assay type: functional; settings: route subcutaneous
[16] = T>MIC in Streptococcus pneumoniae CDC 673 infected CD1 neutropenic mouse at static dose of 6.68 mg/kg, sc administered every 6 hrs; assay type: functional; settings: route subcutaneous; in short: as §3
[17] = T>MIC in methicillin-resistant Staphylococcus aureus WIS-1 infected CD1 neutropenic mouse at 2-log kill dose of 53.9 mg/kg, sc administered every 6 hrs; assay type: functional; settings: route subcutaneous
[18] = T>MIC in Enterobacter cloacae 2249 infected CD1 neutropenic mouse at 2-log kill dose of 155 mg/kg, sc administered every 3 hrs; assay type: functional; settings: route subcutaneous
[19] = test system: Staphylococcus aureus; assay: Antimicrobial activity against methicillin-resistant Staphylococcus aureus 22115 by broth dilution method; assay type: functional; in short: as §1
[20] = T>MIC in Staphylococcus aureus ATCC 33591 infected CD1 neutropenic mouse at static dose of 7.91 mg/kg, sc administered every 6 hrs; assay type: functional; settings: route subcutaneous; in short: as §3
[21] = test system: Streptococcus pneumoniae; assay: Antimicrobial activity against Streptococcus pneumoniae MNO-418 by broth dilution method; assay type: functional; in short: as §1
[22] = test system: Klebsiella pneumoniae; assay: Antimicrobial activity against Klebsiella pneumoniae ATCC 43816 by broth dilution method; assay type: functional; in short: as §2
[23] = Half life in CD1 neutropenic mouse with bacterial infection in thigh at 160 mg/kg, sc; assay type: ADME, organism-based; design: dose 160 mg/kg, route subcutaneous; settings: in vivo; in short: as §4
[24] = test system: Streptococcus pneumoniae; assay: Antimicrobial activity against Streptococcus pneumoniae CDC 1329 by broth dilution method; assay type: functional; in short: as §2
[25] = T>MIC in Streptococcus pneumoniae MNO-418 infected CD1 neutropenic mouse at 2-log kill dose of 0.624 mg/kg, sc administered every 6 hrs; assay type: functional; settings: route subcutaneous
[26] = test system: Streptococcus pneumoniae; assay: Antimicrobial activity against Streptococcus pneumoniae CDC 673 by broth dilution method; assay type: functional; in short: as §1
[27] = AUC in CD1 neutropenic mouse with bacterial infection in thigh at 40 mg/kg, sc; assay type: ADME, organism-based; design: dose 40 mg/kg, route subcutaneous; settings: plasma; in short: as §4
[28] = T>MIC in Escherichia coli ATCC 25922 infected CD1 neutropenic mouse at 2-log kill dose of 42.4 mg/kg, sc administered every 6 hrs; assay type: functional; settings: route subcutaneous
[29] = test system: Staphylococcus aureus; assay: Antimicrobial activity against Staphylococcus aureus ATCC 22923 by broth dilution method; assay type: functional; in short: as §1
[30] = AUC in CD1 neutropenic mouse with bacterial infection in thigh at 160 mg/kg, sc; assay type: ADME, organism-based; design: dose 160 mg/kg, route subcutaneous; settings: plasma; in short: as §4
[31] = Half life in CD1 neutropenic mouse with bacterial infection in thigh at 10 mg/kg, sc; settings: in vivo
[32] = T>MIC in Staphylococcus aureus ATCC Smith infected CD1 neutropenic mouse at static dose of 4.21 mg/kg, sc administered every 6 hrs; assay type: functional; settings: route subcutaneous; in short: as §3
[33] = T>MIC in Streptococcus pneumoniae CDC-145 infected CD1 neutropenic mouse at static dose of 0.956 mg/kg, sc administered every 6 hrs; assay type: functional; settings: route subcutaneous; in short: as §3

SMILES: Nc1nc(/C(=N/O)C(=O)N[C@@H]2C(=O)N3C(C(=O)O)=C(/C=C4\CCN([C@@H]5CCNC5)C4=O)CS[C@H]23)ns1 [CEFTOBIPROLE]
- MIC [1]: 0.5 µg/mL (≈ 0.935 µM)
- MIC [2]: 1 µg/mL (≈ 1.87 µM)
- MIC [3]: 0.03 µg/mL (≈ 0.0561 µM)
- fT>MIC [4]: 25%
- fT>MIC [5]: 41.2%
- Cmax [6]: 144 µg/mL
- fT>MIC [7]: 29.6%
- fT>MIC [8]: 25.4%
- MIC [9]: 2 µg/mL (≈ 3.74 µM)
- fT>MIC [10]: 21.3%
- MIC [11]: 2 µg/mL (≈ 3.74 µM)
- fT>MIC [12]: 22.2%
- fT>MIC [13]: 24.4%
- fT>MIC [14]: 41.9%
- fT>MIC [15]: 22.5%
- fT>MIC [16]: 18.5%
- fT>MIC [17]: 39.1%
- fT>MIC [18]: 100%
- MIC [19]: 1 µg/mL (≈ 1.87 µM)
- fT>MIC [20]: 19.1%
- MIC [21]: 0.015 µg/mL (≈ 0.0281 µM)
- MIC [22]: 0.06 µg/mL (≈ 0.112 µM)
- half-life [23]: 31.7 min
- MIC [24]: 0.25 µg/mL (≈ 0.468 µM)
- fT>MIC [25]: 31.8%
- MIC [26]: 1 µg/mL (≈ 1.87 µM)
- AUC [27]: 27.8 µg·h/mL
- fT>MIC [28]: 57.8%
- MIC [29]: 0.5 µg/mL (≈ 0.935 µM)
- AUC [30]: 213 µg·h/mL
- half-life [31]: 19 min
- fT>MIC [32]: 19.6%
- fT>MIC [33]: 15.2%
